According to ChEMBL document CHEMBL1123346, “Pyrimidinones. 3. N-substituted 6-phenylpyrimidinones and pyrimidinediones with diuretic/hypotensive and antiinflammatory activity” (J Med Chem, 1986):

Key:
[1] = Potassium salt excretion in conscious rat at the dose of 3.0 mg/kg expressed as urinary excretion in treated rats/urinary excretion in control rats; assay type: ADME, organism-based, Urine; parameters: dose 3 mg/kg; conditions: in vivo
Outline: (§1)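 Male rats (~160 g) fasted 24 h, water withheld 1.5 h; oral gavage of compound (0.3-100 mg/kg) in 25 mL/kg saline with 0.5% carboxymethylcellulose; 5 h urine collection in metabolism cages. Urine volume, Na+ and K+ (flame photometry) expressed as treated/control excretion ratio.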

[2] = system: Rattus norvegicus; test: Blood pressure change in rats after oral administration of 50 mg/kg dose after 24 hours; assay type: functional
Outline: (§2)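 Restrained female Sprague–Dawley rats with indwelling aortic cannulas exteriorized at the nape; direct arterial pressure via transducer, mean pressure by electrical integration of phasic pressure. Readings before and 4 and 24 h after oral dosing (carboxymethylcellulose suspension, 10 mL/kg). Value is change in mean arterial pressure, averaged over two animals.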

[3] = Potassium salt excretion in conscious rat at the dose of 1.0 mg/kg expressed as urinary excretion in treated rats/urinary excretion in control rats; assay type: ADME, organism-based, Urine; parameters: dose 1 mg/kg; conditions: in vivo; outline: as §1
[4] = system: Rattus norvegicus; test: Blood pressure change in rats after oral administration of 50 mg/kg dose after 4 hours; assay type: functional; outline: as §2
[5] = Sodium salt excretion in conscious rat at the dose of 0.3 mg/kg expressed as urinary excretion in treated rats/urinary excretion in control rats; assay type: ADME, organism-based, Urine; parameters: dose 0.3 mg/kg; conditions: in vivo; outline: as §1
[6] = Sodium salt excretion in conscious rat at the dose of 3.0 mg/kg expressed as urinary excretion in treated rats/urinary excretion in control rats; assay type: ADME, organism-based, Urine; parameters: dose 3 mg/kg; conditions: in vivo; outline: as §1
[7] = system: Rattus norvegicus; test: Compound was tested for urinary volume excretion in conscious rat at the dose of 1.0 mg/kg expressed as urinary excretion in treated rats/urinary excretion in control rats; assay type: ADME, organism-based, Urine; parameters: dose 1 mg/kg; conditions: in vivo; outline: as §1
[8] = Potassium salt excretion in conscious rat at the dose of 10 mg/kg expressed as urinary excretion in treated rats/urinary excretion in control rats; assay type: ADME, organism-based, Urine; parameters: dose 10 mg/kg; conditions: in vivo; outline: as §1
[9] = system: Rattus norvegicus; test: Compound was tested for inhibition of RPAR administered perorally at 50 mg/kg dose; assay type: functional; conditions: route oral
Outline: (§3)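 Male Wistar rats (180-200 g), 5-10/group, dosed orally (water with Tween-80 suspension) 1 h before iv sensitization with 1 mg bovine serum albumin; 24-h fasted. 60 min later subplantar challenge with 200 µg anti-BSA in left hindpaw. Paw swelling by mercury displacement plethysmography at 2 h post-challenge.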

[10] = Sodium salt excretion in conscious rat at the dose of 10 mg/kg expressed as urinary excretion in treated rats/urinary excretion in control rats; assay type: ADME, organism-based, Urine; parameters: dose 10 mg/kg; conditions: in vivo; outline: as §1
[11] = system: Rattus norvegicus; test: Compound was tested for urinary volume excretion in conscious rat at the dose of 3.0 mg/kg expressed as urinary excretion in treated rats/urinary excretion in control rats; assay type: ADME, organism-based, Urine; parameters: dose 3 mg/kg; conditions: in vivo; outline: as §1
[12] = Sodium salt excretion in conscious rat at the dose of 100 mg/kg expressed as urinary excretion in treated rats/urinary excretion in control rats; assay type: ADME, organism-based, Urine; parameters: dose 100 mg/kg; conditions: in vivo; outline: as §1
[13] = system: Rattus norvegicus; test: Compound was tested for urinary volume excretion in conscious rat at the dose of 10 mg/kg expressed as urinary excretion in treated rats/urinary excretion in control rats; assay type: ADME, organism-based, Urine; parameters: dose 10 mg/kg; conditions: in vivo; outline: as §1
[14] = Sodium salt excretion in conscious rat at the dose of 30 mg/kg expressed as urinary excretion in treated rats/urinary excretion in control rats; assay type: ADME, organism-based, Urine; parameters: dose 30 mg/kg; conditions: in vivo; outline: as §1
[15] = system: Rattus norvegicus; test: Compound was tested for inhibition of RPAR administered perorally at 100 mg/kg dose; assay type: functional; conditions: route oral; outline: as §3
[16] = species on record: Rattus norvegicus; test: Diuretic activity in rats; assay type: functional, Urine
Outline: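 Male rats (~160 g) fasted 24 h, water withheld 1.5 h, both withheld during test. Gavage 25 mL/kg 0.9% saline with 0.5% carboxymethylcellulose containing compound at 40 mg/kg; urine collected 5 h in metabolism cages. Two-stage test, T/C urine volume per stage; active if product of stage T/Cs ≥3.34.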

[17] = system: Rattus norvegicus; test: Compound was tested for urinary volume excretion in conscious rat at the dose of 30 mg/kg expressed as urinary excretion in treated rats/urinary excretion in control rats; assay type: ADME, organism-based, Urine; parameters: dose 30 mg/kg; conditions: in vivo; outline: as §1
[18] = system: Rattus norvegicus; test: Compound was tested for urinary volume excretion in conscious rat at the dose of 100 mg/kg expressed as urinary excretion in treated rats/urinary excretion in control rats; assay type: ADME, organism-based, Urine; parameters: dose 100 mg/kg; conditions: in vivo; outline: as §1
[19] = Potassium salt excretion in conscious rat at the dose of 100 mg/kg expressed as urinary excretion in treated rats/urinary excretion in control rats; assay type: ADME, organism-based, Urine; parameters: dose 100 mg/kg; conditions: in vivo; outline: as §1
[20] = system: Rattus norvegicus; test: Compound was tested for inhibition of RPAR administered perorally at 25 mg/kg dose; assay type: functional; conditions: route oral; outline: as §3
[21] = Potassium salt excretion in conscious rat at the dose of 0.3 mg/kg expressed as urinary excretion in treated rats/urinary excretion in control rats; assay type: ADME, organism-based, Urine; parameters: dose 0.3 mg/kg; conditions: in vivo; outline: as §1
[22] = Sodium salt excretion in conscious rat at the dose of 1.0 mg/kg expressed as urinary excretion in treated rats/urinary excretion in control rats; assay type: ADME, organism-based, Urine; parameters: dose 1 mg/kg; conditions: in vivo; outline: as §1
[23] = system: Rattus norvegicus; test: Compound was tested for urinary volume excretion in conscious rat at the dose of 0.3 mg/kg expressed as urinary excretion in treated rats/urinary excretion in control rats; assay type: ADME, organism-based, Urine; parameters: dose 0.3 mg/kg; conditions: in vivo; outline: as §1
[24] = Potassium salt excretion in conscious rat at the dose of 30 mg/kg expressed as urinary excretion in treated rats/urinary excretion in control rats; assay type: ADME, organism-based, Urine; parameters: dose 30 mg/kg; conditions: in vivo; outline: as §1

- K+ excretion [1]: 1.3
- K+ excretion [3]: 1
- Na+ excretion [5]: 1
- Na+ excretion [6]: 1.3
- Urinary volume [7]: 0.9
- K+ excretion [8]: 1.7
- Na+ excretion [10]: 2.1
- Urinary volume [11]: 1.4
- Na+ excretion [12]: 2.8
- Urinary volume [13]: 2.3
- Na+ excretion [14]: 2.5
- Urinary volume [17]: 2.5
- Urinary volume [18]: 2.8
- K+ excretion [19]: 2.2
- K+ excretion [21]: 1.1
- Na+ excretion [22]: 1.2
- Urinary volume [23]: 1
- K+ excretion [24]: 2.2
Structure (SMILES): Cn1c(N)nc(-c2ccccc2)c(Br)c1=O
- MABP change [2]: -7 mmHg
- MABP change [4]: -12 mmHg
- inhibition in vivo at 50 mg/kg [9]: 64%
- inhibition in vivo at 100 mg/kg [15]: 74%
- Diuretic activity [16]: 5.52
- inhibition in vivo at 25 mg/kg [20]: 36%
